ChEMBL document CHEMBL1124685, “Synthesis, DNA-binding properties, and antitumor activity of novel distamycin derivatives” (J Med Chem, 1989)

Tests used:
HEp-2 = experiment: Tested in vitro for the cytotoxicity as number of viable cells against Hep-2 cell line after 72 hr treatment at conc. of 10E-6; assay type: functional; conditions: Homo sapiens, HEp-2, 72 h; read-out: ID50 (the source's name)
Outline: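 Cytotoxicity read as number of viable cells. Hep-2 (MEM) received 72-h continuous drug treatment. L1210 and L1210/L-PAM (RPMI 1640) received 4-h treatment followed by 48-h incubation in drug-free medium. Media contained 10% fetal calf serum, glutamine, streptomycin and penicillin, at 37 °C in humidified 5% CO2.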

L1210 [1] = experiment: Median survival time of treated to the control mice with L1210 tumor cells; assay type: functional, Mus musculus
Outline: (§1)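 CDF1 mice inoculated intraperitoneally with 10⁵ L1210 or L1210/L-PAM cells per mouse, then treated intraperitoneally after tumor transplant. T/C % = median survival time of treated mice / median survival time of controls × 100. Activity criterion is T/C ≥ 125%. Optimal nontoxic dose (OD) is defined as a dose below LD10.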

HeLa = experiment: Tested in vitro for the dose inhibiting cell proliferation by 50% against HeLa cell line after 24 hr treatment at conc. of 10E-6; assay type: functional; conditions: Homo sapiens, read-out: ID50 (the source's name)
L1210/LPAM [2] = experiment: Tested in vivo for optimal non-toxic dose against L1210/LPAM cell line in CDF1 mice; assay type: ADME, organism-based; conditions: mouse; outline: as §1
L1210 [3] = experiment: Tested in vivo for optimal non-toxic dose against L1210 cell line in CDF1 mice; assay type: ADME, organism-based; conditions: mouse; outline: as §1
[4] = Tested in vitro for the resistance index ratio (ID50) of L1210/LPAM to L1210 cell line; assay type: functional
Outline: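 Resistance index = ID50 (L1210/L-PAM) / ID50 (L1210), where ID50 is the dose inhibiting proliferation by 50%. Cells were exposed to drug for 4 h, then incubated 48 h in drug-free medium. Culture was RPMI 1640 with 10% fetal calf serum, glutamine and antibiotics, at 37 °C in 5% CO2.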

L1210 [5] = experiment: Tested in vitro for the cytotoxicity as number of viable cells against L1210 cell line after 4 hr treatment and 48 hr incubation in drug-free medium at conc. of 10E-6; conditions: Mus musculus, L1210, 4 h treatment, 48 h drug-free incubation; read-out: ID50 (the source's name)
L1210/LPAM [6] = experiment: Median survival time of treated to the control was determined in L1210/LPAM cell line; assay type: functional, Mus musculus; outline: as §1
L1210/LPAM [7] = experiment: Tested in vitro for the cytotoxicity as number of viable cells against L1210/LPAM cell line after 4 hr treatment and 48 hr incubation in drug-free medium at conc. of 10E-6; conditions: Mus musculus, 48 h drug-free incubation, read-out: ID50 (the source's name)
L1210 [8] = experiment: Median survival time of treated to the control was determined in L1210 cell line; assay type: functional, Mus musculus; outline: as §1

| SMILES | IC50 (HEp-2) [µM] | T/C (L1210 [1]) [%] | IC50 (HeLa) [µM] | OD (L1210/LPAM [2]) [mg/kg] | OD (L1210 [3]) | Ratio [4] | IC50 (L1210 [5]) [µM] | T/C (L1210/LPAM [6]) [%] | IC50 (L1210/LPAM [7]) [µM] | T/C (L1210 [8]) [%] |
| --- | --- | --- | --- | --- | --- | --- | --- | --- | --- | --- |
| Cn1cc(NC(=O)c2cc(NC(=O)c3cc(NC=O)cn3C)cn2C)cc1C(=O)NCCC(=N)N [STALLIMYCIN] | 97 | 113 | 48 | 200 | 200 mg/kg | 0.7 | 488 | 106 | 343 | – |
| Cl.Cn1cc(NC(=O)c2cc(NC(=O)c3cc(N(CCCl)CCCl)cn3C)cn2C)cc1C(=O)NCCC(=N)N | 1.22 | 138 | 1.95 | 1.56 | 1.56 M | 1.3 | 3.53 | 122 | 4.56 | – |
| Cl.Cn1cc(NC(=O)c2cc(NC(=O)c3cc(NC(=O)c4cc(N(CCCl)CCCl)cs4)cn3C)cn2C)cc1C(=O)NCCC(=N)N | 0.09 | 132 | 0.05 | 1.56 | 1.56 mg/kg | 0.69 | 1.93 | 111 | 1.32 | – |
| Cl.Cn1cc(NC(=O)c2cc(NC(=O)c3cc(NC(=O)c4cc(N(CCCl)CCCl)cn4C)cn3C)cn2C)cc1C(=O)NCCC(=N)N | 0.1 | 188 | 0.06 | 0.39 | 0.39 mg/kg | 0.87 | 0.08 | 167 | 0.07 | – |
| Cl.Cn1cc(NC(=O)c2cc(NC(=O)c3cc(NC(=O)c4ccc(N(CCCl)CCCl)cc4)cn3C)cn2C)cc1C(=O)NCCC(=N)N [TALLIMUSTINE CHLORIDE] | 0.19 | 175 | 0.02 | 3.12 | 3.12 mg/kg | – | 1.22 | 144 | 0.36 | – |
| N[C@@H](Cc1ccc(N(CCCl)CCCl)cc1)C(=O)O [MELPHALAN] | 0.98 | – | 1.77 | 10 | 10 mg/kg | 7.7 | 1.7 | 104 | 13.1 | 192 |
